The compounds below were run against Fibroblast growth factor receptor 1 (Homo sapiens, UniProt P11362) (assay: Inhibition of FGFR1). Conditions: not given; call rule not given here.
Sequence of Fibroblast growth factor receptor 1 (P11362 whole entry): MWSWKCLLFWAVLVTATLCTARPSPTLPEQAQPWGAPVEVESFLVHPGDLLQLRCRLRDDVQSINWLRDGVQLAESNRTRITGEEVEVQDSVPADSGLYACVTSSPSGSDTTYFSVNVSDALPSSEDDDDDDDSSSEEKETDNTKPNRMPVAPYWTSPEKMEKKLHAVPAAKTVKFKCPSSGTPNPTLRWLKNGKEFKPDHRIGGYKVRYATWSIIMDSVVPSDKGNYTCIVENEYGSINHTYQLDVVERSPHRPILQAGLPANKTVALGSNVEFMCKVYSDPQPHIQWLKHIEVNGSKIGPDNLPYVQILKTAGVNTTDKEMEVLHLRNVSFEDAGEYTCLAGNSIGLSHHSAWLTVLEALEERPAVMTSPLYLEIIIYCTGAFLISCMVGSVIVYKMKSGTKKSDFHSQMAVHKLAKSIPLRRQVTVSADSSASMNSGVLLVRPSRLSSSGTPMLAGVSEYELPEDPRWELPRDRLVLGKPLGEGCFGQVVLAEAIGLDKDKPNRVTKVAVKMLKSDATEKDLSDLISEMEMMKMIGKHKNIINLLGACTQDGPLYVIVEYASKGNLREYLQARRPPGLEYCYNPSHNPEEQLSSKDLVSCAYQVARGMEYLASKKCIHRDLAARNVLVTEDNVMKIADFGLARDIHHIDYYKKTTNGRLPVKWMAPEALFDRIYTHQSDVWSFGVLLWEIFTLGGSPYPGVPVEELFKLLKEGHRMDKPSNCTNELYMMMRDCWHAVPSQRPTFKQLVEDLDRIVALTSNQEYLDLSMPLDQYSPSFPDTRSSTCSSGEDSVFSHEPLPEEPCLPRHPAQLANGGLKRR
In the case of `CC(=O)Nc1nc(-c2ccc(Cl)c(Cl)c2)nc2c1c(=O)oc1ccccc12`, the IC50 is reported as “Not Active”.
`CC(CCc1ccccc1)NC(=O)COC(=O)CC1Sc2ccccc2NC1=O` (stereo not given) was tested, and the IC50 was “Not Active”.
With `O=C(NCc1n[nH]c(=O)c2ccccc12)c1ccc(Br)o1` the IC50 was “Not Active”.
With `CCc1ccc(OCCCOc2ccc(/C=C3\SC(=O)NC3=O)cc2)cc1` the IC50 was “Not Active”.
`O=C1C(Nc2ccccc2)=CC(c2cccc([N+](=O)[O-])c2)N1c1ccccc1` (stereo not given) was tested, and the IC50 was “Not Active”.
For `Cc1ccc2[nH]c(=O)c3cc(C(=O)N4CCN(c5ccccn5)CC4)sc3c2c1`, the IC50 was “Not Active”.
With `C=C1c2ccccc2NC(=O)N1c1cccc(Cl)c1` the IC50 was “Not Active”.
In the case of `CCOC(=O)CNc1ccccc1-c1nc2ccccc2[nH]c1=O`, the IC50 is reported as “Not Active”.
In the case of `COc1cc(/C=C2\NC(=S)NC2=O)ccc1OCCCOc1ccccc1Cl`, the IC50 is reported as “Not Active”.
In the case of `Cc1ccc(C2(C)NC(=O)N(Cc3ccc(F)cc3)C2=O)cc1` (stereo not given), the IC50 is reported as “Not Active”.
In the case of `COc1cc(/C=C2\NC(=S)NC2=O)ccc1OCCCOc1ccc(Cl)cc1`, the IC50 is reported as “Not Active”.
With `Cc1ccc2[nH]c(=O)c(-c3nc4ccc(Cl)cn4c3NCC3CCCO3)cc2c1` (stereo not given) the IC50 was “Not Active”.
In the case of `COc1cc(/C=C2\NC(=S)NC2=O)ccc1OCCCOc1cc(C)cc(C)c1`, the IC50 is reported as “Not Active”.
`COc1cc(C2C=C(Nc3ccccc3)C(=O)N2c2ccccc2)ccc1O` (stereo not given) was tested, and the IC50 was “Not Active”.
In the case of `O=C(CC1NC(=O)c2ccccc21)NCc1ccco1` (stereo not given), the IC50 is reported as “Not Active”.
In the case of `CC(=O)Nc1nc(-c2ccc(C(C)(C)C)cc2)nc2c1c(=O)oc1ccccc12`, the IC50 is reported as “Not Active”.
In the case of `C/C(=N\CC1CCCO1)C1C(=O)NC(=O)N(c2ccc(C)cc2)C1=O` (stereo not given), the IC50 is reported as “Not Active”.
With `O=c1[nH]c2ccc(NCc3cccc(OCc4ccccc4)c3)cc2[nH]1` the IC50 was “Not Active”.
With `O=C(CSc1nc2c(c(=O)[nH]1)C1CCCCC1S2)NCc1ccco1` (stereo not given) the IC50 was “Not Active”.
In the case of `COc1cc(/C=C2\NC(=S)NC2=O)ccc1OCCCOc1cccc(C)c1`, the IC50 is reported as “Not Active”.
`CC(C)C(=O)Nc1nc2c(c3c1c(=O)oc1ccccc13)CCCC2` was tested, and the IC50 was “Not Active”.
With `COc1ccc2cc(-c3nc4cccc(C)n4c3NC3CCCC3)c(=O)[nH]c2c1` the IC50 was “Not Active”.
In the case of `COc1ccc2cc(C3(C)NC(=O)N(Cc4ccc(F)cc4Cl)C3=O)ccc2c1` (stereo not given), the IC50 is reported as “Not Active”.
For `COc1cccc(-c2nc(=O)c3c4c(sc3[nH]2)CC(C)CC4)c1` (stereo not given), the IC50 was “Not Active”.
For `COc1cc(-c2nc(=O)c3c([nH]2)sc2cc(C(F)(F)F)ccc23)ccc1OCC(=O)O`, the IC50 was “Not Active”.
In the case of `COc1cc(/C=C2\NC(=S)NC2=O)ccc1OCCCOc1cccc(Cl)c1`, the IC50 is reported as “Not Active”.
In the case of `COc1ccc(-c2nc(=O)c3c4c(sc3[nH]2)CC(C)CC4)cc1OC` (stereo not given), the IC50 is reported as “Not Active”.
In the case of `Cc1ccc(SCCNC(=O)COC(=O)Cc2n[nH]c(=O)c3ccccc23)cc1`, the IC50 is reported as “Not Active”.
In the case of `COc1ccc(-c2nc(NC(C)=O)c3c(=O)oc4ccc(Cl)cc4c3n2)cc1`, the IC50 is reported as “Not Active”.

Same assay, conditions: read-out: IC50
In the case of `CCc1ccc2c(c1)sc1[nH]c(-c3ccc(OCC(=O)O)c(OC)c3)nc(=O)c12`, the IC50 is reported as 5.5 µM.
Compound `COc1cc(-c2nc3sc4cc(C)ccc4c3c(=O)[nH]2)ccc1OCC(=O)O` has an IC50 of 4 µM.
Work on `COc1cc(/C=C2\SC(=N)NC2=O)ccc1OCCCOc1cc(C)cc(C)c1` yielded an IC50 of 23 µM.
Compound `COCc1cc(/C=C2\NC(=S)NC2=O)ccc1OCCCOc1cc(C)cc(C)c1` has an IC50 of 3300 µM.
With `CCOc1cc(/C=C2\NC(=S)NC2=O)ccc1OCCCOc1cc(C)cc(C)c1` the IC50 was 250 µM.
`COc1cc(-c2nc3sc4c(c3c(=O)[nH]2)CCC(C)C4)ccc1OCC(=O)O` (stereo not given) gave an IC50 of 50 µM.

What follows are compounds tested against Epidermal growth factor receptor (Homo sapiens, UniProt P00533) (assay: Inhibition of EGFR). Conditions: not given.
Sequence of Epidermal growth factor receptor (P00533 whole entry): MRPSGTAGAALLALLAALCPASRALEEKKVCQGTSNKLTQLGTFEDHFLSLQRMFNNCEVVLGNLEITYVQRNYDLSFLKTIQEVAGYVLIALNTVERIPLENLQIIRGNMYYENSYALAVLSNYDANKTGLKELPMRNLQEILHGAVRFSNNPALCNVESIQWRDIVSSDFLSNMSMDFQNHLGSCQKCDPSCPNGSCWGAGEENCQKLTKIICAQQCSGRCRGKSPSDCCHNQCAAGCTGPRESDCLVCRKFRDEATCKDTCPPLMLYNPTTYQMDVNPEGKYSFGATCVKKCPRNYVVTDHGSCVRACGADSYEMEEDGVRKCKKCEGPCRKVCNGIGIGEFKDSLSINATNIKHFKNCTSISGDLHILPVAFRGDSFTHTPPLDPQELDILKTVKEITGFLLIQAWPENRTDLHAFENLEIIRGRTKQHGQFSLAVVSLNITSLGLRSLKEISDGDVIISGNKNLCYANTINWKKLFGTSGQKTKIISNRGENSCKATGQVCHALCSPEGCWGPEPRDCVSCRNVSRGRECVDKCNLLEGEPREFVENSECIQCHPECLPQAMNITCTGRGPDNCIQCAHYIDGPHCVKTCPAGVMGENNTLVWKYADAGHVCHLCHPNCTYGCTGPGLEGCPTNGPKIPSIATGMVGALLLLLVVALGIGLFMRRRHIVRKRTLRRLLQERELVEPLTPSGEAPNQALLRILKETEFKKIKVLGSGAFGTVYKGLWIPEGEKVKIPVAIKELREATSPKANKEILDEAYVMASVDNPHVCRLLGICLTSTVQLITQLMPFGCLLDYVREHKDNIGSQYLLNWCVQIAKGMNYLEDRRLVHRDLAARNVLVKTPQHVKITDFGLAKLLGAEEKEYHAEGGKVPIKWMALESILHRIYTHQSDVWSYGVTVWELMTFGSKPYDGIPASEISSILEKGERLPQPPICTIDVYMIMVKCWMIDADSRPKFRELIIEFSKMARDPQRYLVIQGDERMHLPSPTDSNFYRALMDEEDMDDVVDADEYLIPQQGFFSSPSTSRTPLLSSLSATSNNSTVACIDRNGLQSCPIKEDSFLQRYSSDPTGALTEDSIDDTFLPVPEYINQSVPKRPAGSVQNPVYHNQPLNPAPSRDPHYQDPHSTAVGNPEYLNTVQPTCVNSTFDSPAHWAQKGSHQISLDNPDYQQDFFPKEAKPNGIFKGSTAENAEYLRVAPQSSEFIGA
In short: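 Commercially sourced EGFR enzyme was tested in an AlphaScreen format. Kinase, biotinylated peptide, ATP and inhibitor were combined across 10 wells, typically 0.01 µM to 250 µM inhibitor. Phosphorylation ran for 30 min and was stopped with EDTA. Phosphopeptide was detected with anti-phosphotyrosine acceptor beads and streptavidin donor beads.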
`COc1cc(/C=C2\SC(=N)NC2=O)ccc1OCCCOc1cc(C)cc(C)c1` was tested, and the IC50 was 56 µM.
Compound `COc1cc(-c2nc(=O)c3c([nH]2)sc2ccc(C)cc23)ccc1OCC(=O)O` has an IC50 of 2.4 µM.

Each compound was assayed against Proto-oncogene tyrosine-protein kinase Src (Homo sapiens, UniProt P12931) (assay: Inhibition of SRC). Conditions: not given.
Sequence of Proto-oncogene tyrosine-protein kinase Src (P12931 2-536 limits assumed): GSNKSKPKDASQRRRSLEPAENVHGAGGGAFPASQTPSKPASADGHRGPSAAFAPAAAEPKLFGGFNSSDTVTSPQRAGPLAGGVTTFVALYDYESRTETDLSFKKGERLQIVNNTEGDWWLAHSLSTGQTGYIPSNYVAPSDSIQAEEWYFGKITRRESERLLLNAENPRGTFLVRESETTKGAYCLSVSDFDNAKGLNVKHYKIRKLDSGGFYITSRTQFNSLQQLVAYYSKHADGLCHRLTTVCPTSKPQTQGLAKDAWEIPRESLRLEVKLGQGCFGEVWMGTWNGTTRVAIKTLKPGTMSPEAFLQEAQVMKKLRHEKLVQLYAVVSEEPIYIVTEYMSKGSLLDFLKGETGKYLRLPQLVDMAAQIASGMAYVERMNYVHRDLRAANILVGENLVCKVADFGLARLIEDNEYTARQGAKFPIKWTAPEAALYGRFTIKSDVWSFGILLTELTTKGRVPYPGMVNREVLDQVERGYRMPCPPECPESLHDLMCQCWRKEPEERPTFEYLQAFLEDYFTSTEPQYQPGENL
Work on `COc1cc(/C=C2\SC(=N)NC2=O)ccc1OCCCOc1cc(C)cc(C)c1` yielded an IC50 of 10 µM.

The compounds below were run against T1, Insulin receptor (Homo sapiens, UniProt P06213). Conditions: not given.
T1 sequence (P06213 28-758 limits assumed): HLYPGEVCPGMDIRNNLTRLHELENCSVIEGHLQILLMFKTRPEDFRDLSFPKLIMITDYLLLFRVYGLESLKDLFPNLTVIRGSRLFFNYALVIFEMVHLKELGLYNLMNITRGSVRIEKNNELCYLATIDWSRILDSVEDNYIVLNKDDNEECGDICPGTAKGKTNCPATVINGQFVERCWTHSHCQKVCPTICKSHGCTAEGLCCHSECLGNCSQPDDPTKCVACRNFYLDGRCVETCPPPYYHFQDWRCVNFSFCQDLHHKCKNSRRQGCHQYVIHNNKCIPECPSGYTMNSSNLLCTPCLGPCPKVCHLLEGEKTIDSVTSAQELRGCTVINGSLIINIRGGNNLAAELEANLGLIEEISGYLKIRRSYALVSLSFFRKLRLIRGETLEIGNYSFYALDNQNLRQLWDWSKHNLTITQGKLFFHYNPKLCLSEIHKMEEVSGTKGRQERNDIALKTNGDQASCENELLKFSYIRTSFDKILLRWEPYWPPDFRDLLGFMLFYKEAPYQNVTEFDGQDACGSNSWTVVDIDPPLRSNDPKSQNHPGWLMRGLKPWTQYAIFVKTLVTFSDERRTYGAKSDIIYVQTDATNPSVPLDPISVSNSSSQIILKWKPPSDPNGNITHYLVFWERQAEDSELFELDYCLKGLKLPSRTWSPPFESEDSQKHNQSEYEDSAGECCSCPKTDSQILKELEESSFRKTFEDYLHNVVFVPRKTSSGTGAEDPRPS
T1 sequence (P06213 763-1382 limits assumed): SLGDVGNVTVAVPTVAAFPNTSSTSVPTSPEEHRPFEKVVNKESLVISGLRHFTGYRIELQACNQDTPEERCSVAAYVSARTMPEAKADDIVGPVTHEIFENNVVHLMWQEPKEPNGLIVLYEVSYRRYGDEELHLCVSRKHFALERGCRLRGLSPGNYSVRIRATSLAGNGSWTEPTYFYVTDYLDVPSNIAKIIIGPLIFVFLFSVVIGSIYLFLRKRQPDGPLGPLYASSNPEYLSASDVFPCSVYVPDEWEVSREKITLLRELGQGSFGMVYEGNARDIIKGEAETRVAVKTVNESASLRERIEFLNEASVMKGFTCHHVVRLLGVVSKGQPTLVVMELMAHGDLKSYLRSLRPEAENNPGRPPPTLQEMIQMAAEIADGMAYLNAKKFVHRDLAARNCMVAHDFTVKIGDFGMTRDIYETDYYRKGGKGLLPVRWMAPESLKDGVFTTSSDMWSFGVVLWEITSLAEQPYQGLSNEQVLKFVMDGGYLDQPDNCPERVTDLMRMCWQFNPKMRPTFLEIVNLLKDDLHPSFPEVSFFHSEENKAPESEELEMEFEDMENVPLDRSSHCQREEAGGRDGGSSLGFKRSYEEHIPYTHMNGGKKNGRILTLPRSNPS
`COc1cc(/C=C2\SC(=N)NC2=O)ccc1OCCCOc1cc(C)cc(C)c1` was tested, and the IC50 was 47 µM.

Molecular target: T1, Insulin receptor
Conditions: not given
Remark: another data set of the same source
In the case of `COc1cc(-c2nc(=O)c3c([nH]2)sc2ccc(C)cc23)ccc1OCC(=O)O`, the IC50 is reported as “Not Active”.
